These results are taken from ChEMBL document CHEMBL4177580, “New 5-HT1A, 5HT2A and 5HT2C receptor ligands containing a picolinic nucleus: Synthesis, in vitro and in vivo pharmacological evaluation” (Bioorg Med Chem, 2017).

Series [1] concerns the target T1, Adrenergic receptor alpha-2 (Rattus norvegicus, UniProt P22086+P19328+P22909).
T1 sequence (P22086 whole entry): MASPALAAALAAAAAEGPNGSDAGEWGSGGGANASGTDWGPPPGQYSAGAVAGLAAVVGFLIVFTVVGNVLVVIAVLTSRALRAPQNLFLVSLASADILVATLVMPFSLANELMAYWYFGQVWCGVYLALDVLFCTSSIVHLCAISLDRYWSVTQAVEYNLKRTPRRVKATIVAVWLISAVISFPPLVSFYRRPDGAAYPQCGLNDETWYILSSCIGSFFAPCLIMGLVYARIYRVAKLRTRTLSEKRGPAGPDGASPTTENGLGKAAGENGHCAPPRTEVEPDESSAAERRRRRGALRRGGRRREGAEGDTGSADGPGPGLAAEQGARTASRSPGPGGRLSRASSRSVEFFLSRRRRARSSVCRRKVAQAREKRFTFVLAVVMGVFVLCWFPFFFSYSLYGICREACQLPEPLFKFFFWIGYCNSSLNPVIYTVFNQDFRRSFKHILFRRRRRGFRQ
T1 sequence (P19328 whole entry): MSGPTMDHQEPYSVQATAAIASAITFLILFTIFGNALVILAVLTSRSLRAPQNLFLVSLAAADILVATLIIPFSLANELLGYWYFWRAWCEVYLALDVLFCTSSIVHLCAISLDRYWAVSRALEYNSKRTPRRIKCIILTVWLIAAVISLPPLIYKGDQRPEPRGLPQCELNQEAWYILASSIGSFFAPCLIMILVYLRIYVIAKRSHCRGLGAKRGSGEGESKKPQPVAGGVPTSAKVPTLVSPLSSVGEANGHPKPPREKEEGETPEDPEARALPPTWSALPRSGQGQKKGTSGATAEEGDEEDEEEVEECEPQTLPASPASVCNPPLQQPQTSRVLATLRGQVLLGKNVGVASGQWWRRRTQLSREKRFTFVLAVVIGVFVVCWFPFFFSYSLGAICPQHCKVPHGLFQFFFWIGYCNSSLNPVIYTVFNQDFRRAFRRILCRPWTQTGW
T1 sequence (P22909 whole entry): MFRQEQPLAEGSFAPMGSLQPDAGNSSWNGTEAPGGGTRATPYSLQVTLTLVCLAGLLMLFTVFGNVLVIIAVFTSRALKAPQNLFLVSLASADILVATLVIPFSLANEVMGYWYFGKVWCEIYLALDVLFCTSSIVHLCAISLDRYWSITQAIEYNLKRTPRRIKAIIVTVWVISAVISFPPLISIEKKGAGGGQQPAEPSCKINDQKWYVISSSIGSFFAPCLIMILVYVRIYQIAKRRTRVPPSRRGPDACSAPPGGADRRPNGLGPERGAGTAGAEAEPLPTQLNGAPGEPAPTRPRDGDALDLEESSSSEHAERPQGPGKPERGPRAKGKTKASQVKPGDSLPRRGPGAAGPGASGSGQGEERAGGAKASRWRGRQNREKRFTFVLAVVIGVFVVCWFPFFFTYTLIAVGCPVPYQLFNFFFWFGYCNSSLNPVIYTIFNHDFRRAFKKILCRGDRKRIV
Nature of the series: Displacement of [3H]RX 821002 from adrenergic alpha2 receptor in rat cerebral cortex. In general terms: Displacement assays read how much labelled ligand stays bound in the presence of the test substance.

Series [2] deals with T2, 5-hydroxytryptamine receptor 2C (Rattus norvegicus, UniProt P08909).
T2 sequence (P08909 whole entry): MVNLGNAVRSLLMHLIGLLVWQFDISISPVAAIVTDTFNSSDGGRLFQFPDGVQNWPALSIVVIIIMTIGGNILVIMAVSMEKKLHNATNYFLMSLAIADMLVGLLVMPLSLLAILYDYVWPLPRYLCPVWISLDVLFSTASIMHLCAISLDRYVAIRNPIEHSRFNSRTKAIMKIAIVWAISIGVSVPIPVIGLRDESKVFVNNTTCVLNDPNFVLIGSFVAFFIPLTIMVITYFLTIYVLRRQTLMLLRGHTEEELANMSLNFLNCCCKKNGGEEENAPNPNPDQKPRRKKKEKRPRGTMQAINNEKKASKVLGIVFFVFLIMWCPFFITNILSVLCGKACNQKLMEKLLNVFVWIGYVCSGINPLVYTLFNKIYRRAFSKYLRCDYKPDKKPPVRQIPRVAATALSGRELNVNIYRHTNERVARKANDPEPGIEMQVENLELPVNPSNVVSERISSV
Kind of series: Displacement of [3H]mesulergine from serotonin 5-HT2C receptor in Sprague-Dawley rat brain cortex homogenates incubated for 15 mins by liquid scintillation spectrometry.

The subject of series [3] is Mus musculus. Nature of the series: Toxicity in Swiss albino mouse assessed as induction of impairment of motor coordination by measuring reduction in time spent on rota-rod at 60 mg/kg, ip dosed 60 mins before test by rotarod test. Type of series: organism-based. The following applies: in vivo, 1 h. The essentials:
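Rotarod in male Swiss mice, i.p. dosing 60 min pre-test: impairment is inability to stay 1 min on a rod turning at 18 rpm, after 3 days of daily training. Mean ± SEM of 2 independent experiments; one-way ANOVA with Dunnett's.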
A general note: Falling from the rotarod earlier than controls is read as motor impairment.

The target in series [4] is T3, 5-hydroxytryptamine receptor 1A (Rattus norvegicus, UniProt P19327).
T3 sequence (P19327 whole entry): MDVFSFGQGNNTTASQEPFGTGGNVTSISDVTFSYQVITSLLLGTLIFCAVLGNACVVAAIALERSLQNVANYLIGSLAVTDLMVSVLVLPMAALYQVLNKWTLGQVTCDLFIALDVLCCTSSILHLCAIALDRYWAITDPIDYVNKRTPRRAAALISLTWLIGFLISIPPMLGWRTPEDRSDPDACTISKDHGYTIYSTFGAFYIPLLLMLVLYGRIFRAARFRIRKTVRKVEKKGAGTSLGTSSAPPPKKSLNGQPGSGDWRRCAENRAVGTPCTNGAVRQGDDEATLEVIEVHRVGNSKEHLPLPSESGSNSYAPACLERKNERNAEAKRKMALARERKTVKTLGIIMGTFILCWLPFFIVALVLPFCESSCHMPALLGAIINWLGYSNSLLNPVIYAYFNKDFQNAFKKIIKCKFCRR
Kind of series: Displacement of [3H]-8-OH-DPAT from serotonin 5-HT1A receptor in Sprague-Dawley rat brain cortex homogenates incubated for 30 mins by liquid scintillation spectrometry.

Series [5] concerns Mus musculus. Kind of series: Toxicity in Swiss albino mouse assessed as reduction in spontaneous locomotor activity at 60 mg/kg, ip dosed 60 mins before test and measured after 30 mins. Type of series: organism-based. The note with it: in vivo, 0.5 h. The procedure, abridged: (§1)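 Spontaneous locomotion: mice dosed i.p. 60 min before being placed individually in an actometer for 30 min. Distance travelled read at 6 and 30 min. Cages cleaned with 70% ethanol between animals. One-way ANOVA with Dunnett's; mean ± SEM of one experiment.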

Series [6] relates to Mus musculus. Nature of the series: Toxicity in Swiss albino mouse assessed as reduction in spontaneous locomotor activity at 60 mg/kg, ip dosed 60 mins before test and measured after 6 mins. The note with it: in vivo, 0.1 h. Type of series: organism-based. The essentials: as §1
The target in the next series is D(2) dopamine receptor (Homo sapiens, UniProt P14416). Nature of the series: Displacement of [3H]methyl-spiperone from human recombinant dopamine D2 receptor expressed in HEK293 cells. Type of series: cell-based.
D(2) dopamine receptor, sequence (P14416 whole entry): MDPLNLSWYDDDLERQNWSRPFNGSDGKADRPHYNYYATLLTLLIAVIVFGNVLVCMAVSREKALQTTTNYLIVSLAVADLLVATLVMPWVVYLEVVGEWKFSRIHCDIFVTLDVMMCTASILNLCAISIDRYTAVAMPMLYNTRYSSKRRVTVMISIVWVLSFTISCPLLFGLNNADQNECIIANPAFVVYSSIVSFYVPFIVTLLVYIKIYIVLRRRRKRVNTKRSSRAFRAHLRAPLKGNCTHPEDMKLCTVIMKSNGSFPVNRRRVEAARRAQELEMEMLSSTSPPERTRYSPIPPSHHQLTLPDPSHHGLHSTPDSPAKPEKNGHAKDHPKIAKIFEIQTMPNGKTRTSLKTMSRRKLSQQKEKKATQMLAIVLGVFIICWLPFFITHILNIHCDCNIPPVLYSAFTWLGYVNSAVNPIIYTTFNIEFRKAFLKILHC

In the case of `O=C(NCCN1CCN(c2ccc(Cl)c(Cl)c2)CC1)c1ccccn1`, the Ki (commonly the equilibrium dissociation constant of an inhibitor or competing ligand from its target) is 4.2 µM in series [1], above 10 µM in series [2], 0.000183 µM in series [4] and 0.25 µM at D(2) dopamine receptor. For the same compound, the Activity entry in the series with Mus musculus [3], in the series with Mus musculus [5] and in the series with Mus musculus [6] was “Toxic” throughout.
